Source: ChEMBL document CHEMBL4680134, “Structural optimization of natural product nordihydroguaretic acid to discover novel analogues as AcrB inhibitors” (Eur J Med Chem, 2020)

Key:
[1] = Growth inhibition of Escherichia coli BW25113 expressing AcrB at 512 ug/ml after 18 hrs by broth microdilution assay; details: dose 512 µg/ml
Method in brief: (§1)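 MIC determined by 96-well broth microdilution in E. coli BW25113 expressing AcrB ((+)AcrB) and an isogenic acrB-deleted strain ((-)AcrB). Used to set the compound concentrations for synergy testing that produce no direct antibacterial effect.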

[2] = Growth inhibition of Escherichia coli harboring AcrB deletion mutant at 64 ug/ml after 18 hrs by broth microdilution assay; details: dose 64 µg/ml; method in brief: as §1
[3] = target: T1, Multidrug efflux pump subunit AcrB (Escherichia coli (strain K12)) (UniProt P31224); test: Inhibition of AcrB in Escherichia coli BW25113 assessed as potentiation of chloramphenicol induced antibacterial activity by measuring chloramphenicol MIC at 16 ug/ml measured after 18 hrs by checkerboard titration method (reference value: 8 ug/ml); details: dose 16.0 µg/ml
T1 sequence (whole entry): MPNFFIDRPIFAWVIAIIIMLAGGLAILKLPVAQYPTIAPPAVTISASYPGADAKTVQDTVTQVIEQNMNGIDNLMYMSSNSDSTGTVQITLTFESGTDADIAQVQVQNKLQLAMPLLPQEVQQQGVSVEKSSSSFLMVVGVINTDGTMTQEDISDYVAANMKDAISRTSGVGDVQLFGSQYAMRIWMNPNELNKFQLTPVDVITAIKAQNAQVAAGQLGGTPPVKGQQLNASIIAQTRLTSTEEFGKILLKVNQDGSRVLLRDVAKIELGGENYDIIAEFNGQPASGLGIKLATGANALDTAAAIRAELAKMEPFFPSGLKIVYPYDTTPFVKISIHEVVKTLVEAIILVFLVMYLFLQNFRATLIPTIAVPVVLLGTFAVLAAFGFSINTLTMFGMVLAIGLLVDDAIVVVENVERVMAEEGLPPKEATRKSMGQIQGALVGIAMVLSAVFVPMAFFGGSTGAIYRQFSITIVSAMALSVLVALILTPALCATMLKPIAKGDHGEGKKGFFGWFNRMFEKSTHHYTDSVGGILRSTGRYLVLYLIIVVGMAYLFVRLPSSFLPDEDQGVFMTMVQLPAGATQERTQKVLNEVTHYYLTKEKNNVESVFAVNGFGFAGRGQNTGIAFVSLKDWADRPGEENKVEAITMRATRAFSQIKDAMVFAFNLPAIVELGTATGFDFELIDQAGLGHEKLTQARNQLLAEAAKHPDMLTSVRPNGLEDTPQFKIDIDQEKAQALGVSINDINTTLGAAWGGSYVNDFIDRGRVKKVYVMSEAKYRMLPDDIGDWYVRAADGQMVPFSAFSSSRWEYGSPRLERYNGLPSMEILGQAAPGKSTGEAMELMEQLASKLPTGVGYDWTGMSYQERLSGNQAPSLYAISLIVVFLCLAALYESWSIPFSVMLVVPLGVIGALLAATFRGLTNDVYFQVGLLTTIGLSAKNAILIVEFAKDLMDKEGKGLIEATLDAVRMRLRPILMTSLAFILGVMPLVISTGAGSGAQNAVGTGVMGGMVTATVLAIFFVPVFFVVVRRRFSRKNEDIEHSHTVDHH

[4] = target: T1, Multidrug efflux pump subunit AcrB (Escherichia coli (strain K12)); test: Inhibition of AcrB in Escherichia coli BW25113 assessed as potentiation of chloramphenicol induced antibacterial activity by measuring chloramphenicol MIC at 32 ug/ml measured after 18 hrs by checkerboard titration method (reference value: 8 ug/ml); details: dose 32.0 µg/ml
[5] = target: T1, Multidrug efflux pump subunit AcrB (Escherichia coli (strain K12)); test: Inhibition of AcrB in Escherichia coli BW25113 assessed as potentiation of chloramphenicol induced antibacterial activity by measuring chloramphenicol MIC at 64 ug/ml measured after 18 hrs by checkerboard titration method (reference value: 8 ug/ml); details: dose 64.0 µg/ml
[6] = target: T1, Multidrug efflux pump subunit AcrB (Escherichia coli (strain K12)); test: Inhibition of AcrB in Escherichia coli BW25113 assessed as potentiation of chloramphenicol induced antibacterial activity by measuring chloramphenicol MIC at 128 ug/ml measured after 18 hrs by checkerboard titration method (reference value: 8 ug/ml); details: dose 128.0 µg/ml
[7] = target: T1, Multidrug efflux pump subunit AcrB (Escherichia coli (strain K12)); test: Inhibition of AcrB in Escherichia coli BW25113 assessed as potentiation of erythromycin induced antibacterial activity by measuring erythromycin MIC at 32 ug/ml measured after 18 hrs by checkerboard titration method (reference value: 64 ug/ml); details: dose 32.0 µg/ml
[8] = target: T1, Multidrug efflux pump subunit AcrB (Escherichia coli (strain K12)); test: Inhibition of AcrB in Escherichia coli BW25113 assessed as potentiation of tetraphenylphosphonium induced antibacterial activity by measuring tetraphenylphosphonium MIC at 16 ug/ml measured after 18 hrs by checkerboard titration method (reference value: 1024 ug/ml); details: dose 16.0 µg/ml
[9] = target: T1, Multidrug efflux pump subunit AcrB (Escherichia coli (strain K12)); test: Inhibition of AcrB in Escherichia coli BW25113 assessed as potentiation of tetraphenylphosphonium induced antibacterial activity by measuring tetraphenylphosphonium MIC at 32 ug/ml measured after 18 hrs by checkerboard titration method (reference value: 1024 ug/ml); details: dose 32.0 µg/ml
[10] = target: T1, Multidrug efflux pump subunit AcrB (Escherichia coli (strain K12)); test: Inhibition of AcrB in Escherichia coli BW25113 assessed as potentiation of tetraphenylphosphonium induced antibacterial activity by measuring tetraphenylphosphonium MIC at 64 ug/ml measured after 18 hrs by checkerboard titration method (reference value: 1024 ug/ml); details: dose 64.0 µg/ml
[11] = target: T1, Multidrug efflux pump subunit AcrB (Escherichia coli (strain K12)); test: Inhibition of AcrB in Escherichia coli BW25113 assessed as potentiation of levofloxacin induced antibacterial activity by measuring levofloxacin MIC at 16 ug/ml measured after 18 hrs by checkerboard titration method (reference value: 0.06 ug/ml); details: dose 16.0 µg/ml
[12] = target: T1, Multidrug efflux pump subunit AcrB (Escherichia coli (strain K12)); test: Inhibition of AcrB in Escherichia coli BW25113 assessed as potentiation of levofloxacin induced antibacterial activity by measuring levofloxacin MIC at 128 ug/ml measured after 18 hrs by checkerboard titration method (reference value: 0.06 ug/ml); details: dose 128.0 µg/ml
[13] = target: T1, Multidrug efflux pump subunit AcrB (Escherichia coli (strain K12)); test: Inhibition of AcrB in Escherichia coli BW25113 assessed as potentiation of rifampicin induced antibacterial activity by measuring rifampicin MIC at 16 ug/ml measured after 18 hrs by checkerboard titration method (reference value: 16 ug/ml); details: dose 16.0 µg/ml
[14] = target: T1, Multidrug efflux pump subunit AcrB (Escherichia coli (strain K12)); test: Inhibition of AcrB in Escherichia coli BW25113 assessed as potentiation of rifampicin induced antibacterial activity by measuring rifampicin MIC at 32 ug/ml measured after 18 hrs by checkerboard titration method (reference value: 16 ug/ml); details: dose 32.0 µg/ml
[15] = target: T1, Multidrug efflux pump subunit AcrB (Escherichia coli (strain K12)); test: Inhibition of AcrB in Escherichia coli BW25113 assessed as potentiation of rifampicin induced antibacterial activity by measuring rifampicin MIC at 128 ug/ml measured after 18 hrs by checkerboard titration method (reference value: 16 ug/ml); details: dose 128.0 µg/ml
[16] = test system: Cell membrane; test: Induction of outer membrane permeabilization in wild type Escherichia coli BW25113 assessed as increase in nitrocefin hydrolysis at 128 ug/ml by spectrophotometry analysis; details: dose 128 µg/ml
Method in brief: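 Outer-membrane permeability: intact E. coli treated with 10 µM CCCP to block nitrocefin efflux, then exposed to compound. Nitrocefin hydrolysis by periplasmic β-lactamase followed as increasing absorbance at 490 nm over time. Polymyxin B as permeabilizer control, untreated cells as baseline. Duplicate experiments on different days.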

| Compound | growth inhibition (GI) [1] | growth inhibition (GI) [2] | MIC [3] [µg/mL] | MIC [4] [µg/mL] | MIC [5] [µg/mL] | MIC [6] [µg/mL] | MIC [7] [µg/mL] | MIC [8] [µg/mL] | MIC [9] [µg/mL] | MIC [10] [µg/mL] | MIC [11] [µg/mL] | MIC [12] [µg/mL] | MIC [13] [µg/mL] | MIC [14] [µg/mL] | MIC [15] [µg/mL] | Activity [16] |
| --- | --- | --- | --- | --- | --- | --- | --- | --- | --- | --- | --- | --- | --- | --- | --- | --- |
| Nc1ccccc1C(=O)NCCc1ccc(O)c(O)c1 | Non-Toxic | Non-Toxic | 8 | 8 | 4 | 4 | 64 | 1020 | 1020 | 1020 | 0.06 | 0.06 | 16 | 16 | 16 | Non-Toxic |
| Oc1ccc(CCCCc2ccc(Br)cc2)cc1O | Non-Toxic | Non-Toxic | 8 | 8 | 8 | 8 | 64 | 1020 | 1020 | 512 | 0.06 | 0.06 | 16 | 16 | 16 | Toxic |
| Oc1ccc(CCCCCCCc2ccc(O)c(O)c2)cc1O | Non-Toxic | Non-Toxic | 8 | 8 | 8 | 8 | 64 | 1020 | 512 | 512 | 0.06 | 0.06 | 16 | 16 | 16 | Non-Toxic |
| Nc1ccc(C(=O)NCCc2ccc(O)c(O)c2)cc1 | Non-Toxic | Non-Toxic | 4 | 4 | 4 | 2 | 32 | 1020 | 1020 | 1020 | 0.06 | 0.06 | 16 | 16 | 16 | Non-Toxic |
| Oc1ccc(CCCCCc2ccc(O)c(O)c2)cc1O | Non-Toxic |  | 8 | 8 | 8 | 8 | 64 | 1020 | 1020 | 1020 | 0.06 | 0.06 | 16 | 16 | 16 | Non-Toxic |
| O=C(NCCc1ccc(O)c(O)c1)c1cc(O)c(O)c(O)c1 | Non-Toxic | Non-Toxic | 4 | 4 | 4 | 2 | 32 | 1020 | 512 | 512 | 0.06 | 0.03 | 16 | 16 | 16 | Non-Toxic |
| Oc1ccc(CCCCc2ccccc2O)cc1O | Non-Toxic | Non-Toxic | 8 | 4 | 4 | 4 | 64 | 512 | 512 | 512 | 0.06 | 0.06 | 16 | 16 | 16 | Non-Toxic |
| Nc1cc(N)cc(C(=O)NCCc2ccc(O)c(O)c2)c1 | Non-Toxic | Non-Toxic | 8 | 8 | 8 | 8 | 32 | 512 | 512 | 512 | 0.06 | 0.06 | 16 | 16 | 16 | Non-Toxic |
| Cc1ccc(C(=O)NCCc2ccc(O)c(O)c2)cc1 |  |  | 8 | 8 |  |  | 16 | 1020 | 1020 |  | 0.06 |  | 16 | 16 | 16 | Non-Toxic |
